Source: ChEMBL document CHEMBL4396931, “Fluorescent analogs of peptoid-based HDAC inhibitors: Synthesis, biological activity and cellular uptake kinetics” (Bioorg Med Chem, 2019)
Calls of active or inactive are those of the source. The calls are words filed in the database; no cut-off is given here.

Tests used:
[1] = tested on: OE33; test: Antiproliferative activity against human OE33 cells assessed as reduction in cell viability incubated for 72 hrs by presto blue assay; assay type: functional
Outline: (§1)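 3500 cells per well seeded and grown 24 h, then exposed to compound for 72 h. Viability read with PrestoBlue reagent per manufacturer's protocol, and GI50 taken from this.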

[2] = tested on: OE19; test: Antiproliferative activity against human OE19 cells assessed as reduction in cell viability incubated for 72 hrs by presto blue assay; assay type: functional; outline: as §1
[3] = Drug uptake in human OE33 cells assessed as cytoplasmic retention at 1.25 uM measured after 30 mins by RFP-tagged histone H2B staining based confocal microscopy; assay type: ADME, cell-based; conditions: oe33, 0.5 h
Outline: (§2)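 Cells transfected with cDNA for histone H2B–RFP (DNA:reagent 1:1), then incubated 30 min with 1.25 µM compound. Imaged by confocal microscopy with 63× objective and 405 nm excitation.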

[4] = molecular target: T1, Protein deacetylase HDAC6 (Homo sapiens, UniProt Q9UBN7); test: Inhibition of recombinant human full length C-terminal GST-tagged HDAC6 expressed in baculovirus infected Sf9 cells using ZMAL as substrate incubated for 90 mins by fluorometric method
T1 sequence (Q9UBN7 whole entry): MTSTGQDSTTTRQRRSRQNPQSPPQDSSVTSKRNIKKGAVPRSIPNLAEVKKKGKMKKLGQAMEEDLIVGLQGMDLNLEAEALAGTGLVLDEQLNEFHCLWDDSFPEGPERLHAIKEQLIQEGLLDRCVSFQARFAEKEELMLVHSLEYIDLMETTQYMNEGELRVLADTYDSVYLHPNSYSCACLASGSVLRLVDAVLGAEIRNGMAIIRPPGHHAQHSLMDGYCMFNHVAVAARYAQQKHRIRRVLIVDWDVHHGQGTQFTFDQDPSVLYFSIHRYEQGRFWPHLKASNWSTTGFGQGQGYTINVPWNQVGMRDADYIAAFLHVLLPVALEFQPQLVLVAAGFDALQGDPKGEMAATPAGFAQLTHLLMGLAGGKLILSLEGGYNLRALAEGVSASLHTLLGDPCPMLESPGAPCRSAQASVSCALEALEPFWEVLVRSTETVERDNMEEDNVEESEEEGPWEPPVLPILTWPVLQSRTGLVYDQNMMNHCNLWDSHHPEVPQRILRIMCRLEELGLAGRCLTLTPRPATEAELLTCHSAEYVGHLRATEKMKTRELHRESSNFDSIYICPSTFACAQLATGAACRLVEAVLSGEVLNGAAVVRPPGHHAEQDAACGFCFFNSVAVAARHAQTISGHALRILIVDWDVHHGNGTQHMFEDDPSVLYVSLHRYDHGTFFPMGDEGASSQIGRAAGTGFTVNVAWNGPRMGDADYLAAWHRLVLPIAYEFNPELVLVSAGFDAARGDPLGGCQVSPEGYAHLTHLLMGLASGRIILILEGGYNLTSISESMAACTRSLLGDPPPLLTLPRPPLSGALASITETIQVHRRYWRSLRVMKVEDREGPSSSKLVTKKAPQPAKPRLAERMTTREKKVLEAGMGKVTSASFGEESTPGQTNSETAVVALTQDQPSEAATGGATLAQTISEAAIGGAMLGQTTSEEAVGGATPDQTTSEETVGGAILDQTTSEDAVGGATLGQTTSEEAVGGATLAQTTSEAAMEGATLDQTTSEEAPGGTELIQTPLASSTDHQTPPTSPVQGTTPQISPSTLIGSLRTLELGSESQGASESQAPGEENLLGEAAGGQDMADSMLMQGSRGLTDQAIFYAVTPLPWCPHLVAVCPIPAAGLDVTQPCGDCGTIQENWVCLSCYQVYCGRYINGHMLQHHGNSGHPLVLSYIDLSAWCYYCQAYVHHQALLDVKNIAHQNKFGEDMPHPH

[5] = molecular target: Histone deacetylase 3/Nuclear receptor corepressor 2 (HDAC3/NCoR2) (Homo sapiens, UniProt O15379); test: Inhibition of recombinant human C-terminal GST/His-tagged HDAC3 (1 to 428 residues) co-expressed with human N-terminal GST-tagged NCOR2 (395 to 489 residues) in baculovirus infected Sf9 cells using ZMAL as substrate incubated for 90 mins by fluorometric method
[6] = molecular target: Histone deacetylase 2 (Homo sapiens, UniProt Q92769); test: Inhibition of recombinant human full length C-terminal Flag-tagged HDAC2 expressed in baculovirus infected Sf9 cells using ZMAL as substrate incubated for 90 mins by fluorometric method; assay type: cell-based
[7] = molecular target: Histone deacetylase 1 (Homo sapiens, UniProt Q13547); test: Inhibition of recombinant human full length C-terminal Flag/His-tagged HDAC1 expressed in baculovirus infected Sf9 cells using ZMAL as substrate incubated for 90 mins by fluorometric method
[8] = molecular target: T2, Histone deacetylase (Homo sapiens) (UniProt Q13547+O15379+Q9UBN7+Q92769+Q9UQL6+Q8WUI4+Q9BY41+Q96DB2+P56524+Q9UKV0+Q969S8); test: Inhibition of HDAC in human OE33 cells assessed as increase in histone H3 acetylation at 2.25 uM incubated for 48 hrs by Western blot analysis; assay type: cell-based
Outline: (§3)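 500,000 OE33 or 750,000 OE19 cells treated 48 h. Histones isolated, 5 µg nuclear extract run on 15% SDS-PAGE and blotted. Probed overnight at 4 °C with anti-acetyl-histone H3 (Lys9) and anti-histone H3, compared with untreated controls.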

[9] = molecular target: T2, Histone deacetylase (Homo sapiens); test: Inhibition of HDAC in human OE19 cells assessed as increase in histone H3 acetylation at 2.25 uM incubated for 48 hrs by Western blot analysis; assay type: cell-based; outline: as §3
[10] = Drug uptake in human OE33 cells assessed as increase in fluorescence intensity at 1.25 uM measured for every 10 sec for 30 mins by fluorescence based assay; assay type: ADME, cell-based; conditions: oe33, 0.5 h
Outline: (§4)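 Cells exposed to 1.25 µM compound, fluorescence recorded at Ex 370 nm / Em 530 nm every 10 s for 30 min on an epifluorescence microscope (40× objective). Treatment started 1 min before recording. Representative images taken at 15 min.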

[11] = Drug uptake in human OE19 cells assessed as increase in fluorescence intensity at 1.25 uM measured for every 10 sec for 30 mins by fluorescence based assay; assay type: ADME, cell-based; conditions: oe19, 0.5 h; outline: as §4
[12] = Drug uptake in human OE33 cells assessed as increase in fluorescence intensity at 1.25 uM measured after 15 mins by microscopic method; assay type: ADME, cell-based; conditions: oe33, 0.25 h; outline: as §4
[13] = Drug uptake in human OE19 cells assessed as increase in fluorescence intensity at 1.25 uM measured after 15 mins by microscopic method; assay type: ADME, cell-based; conditions: oe19, 0.25 h; outline: as §4
[14] = Drug uptake in human OE19 cells assessed as cytoplasmic retention at 1.25 uM measured after 30 mins by RFP-tagged histone H2B staining based confocal microscopy; assay type: ADME, cell-based; conditions: oe19, 0.5 h; outline: as §2
[15] = Drug uptake in human OE33 cells assessed as cytoplasmic retention at 1.25 uM measured after 30 mins by RFP-tagged histone H2B staining based confocal microscopy; conditions: oe33, 30 min
[16] = Drug uptake in human OE19 cells assessed as cytoplasmic retention at 1.25 uM measured after 30 mins by RFP-tagged histone H2B staining based confocal microscopy; conditions: oe19, 30 min
[17] = molecular target: T2, Histone deacetylase (Homo sapiens); test: Inhibition of HDAC in human OE33 cells assessed as increase in histone H3 acetylation at 6.5 uM incubated for 48 hrs by Western blot analysis; assay type: cell-based; outline: as §3
[18] = molecular target: T2, Histone deacetylase (Homo sapiens); test: Inhibition of HDAC in human OE19 cells assessed as increase in histone H3 acetylation at 6.5 uM incubated for 48 hrs by Western blot analysis; assay type: cell-based; outline: as §3
[19] = molecular target: T2, Histone deacetylase (Homo sapiens); test: Inhibition of HDAC in human OE33 cells assessed as increase in histone H3 acetylation at 0.6 uM incubated for 48 hrs by Western blot analysis; assay type: cell-based; outline: as §3
[20] = molecular target: T2, Histone deacetylase (Homo sapiens); test: Inhibition of HDAC in human OE19 cells assessed as increase in histone H3 acetylation at 0.6 uM incubated for 48 hrs by Western blot analysis; assay type: cell-based; outline: as §3

Chain of Histone deacetylase 1 (Q13547 whole entry): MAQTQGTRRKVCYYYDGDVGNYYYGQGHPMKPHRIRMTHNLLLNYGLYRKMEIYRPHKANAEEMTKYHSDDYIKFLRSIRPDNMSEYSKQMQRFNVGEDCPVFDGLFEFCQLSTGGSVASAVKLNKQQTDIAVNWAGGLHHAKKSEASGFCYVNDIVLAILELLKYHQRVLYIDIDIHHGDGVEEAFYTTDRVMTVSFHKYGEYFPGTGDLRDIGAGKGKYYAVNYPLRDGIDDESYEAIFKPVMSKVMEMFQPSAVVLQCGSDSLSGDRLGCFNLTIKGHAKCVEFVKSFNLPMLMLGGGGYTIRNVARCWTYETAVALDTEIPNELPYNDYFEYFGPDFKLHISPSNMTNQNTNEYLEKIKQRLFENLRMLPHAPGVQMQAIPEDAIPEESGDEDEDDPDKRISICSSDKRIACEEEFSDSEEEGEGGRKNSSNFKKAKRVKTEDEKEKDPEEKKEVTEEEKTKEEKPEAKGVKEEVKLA
Chain of Histone deacetylase 2 (Q92769 whole entry): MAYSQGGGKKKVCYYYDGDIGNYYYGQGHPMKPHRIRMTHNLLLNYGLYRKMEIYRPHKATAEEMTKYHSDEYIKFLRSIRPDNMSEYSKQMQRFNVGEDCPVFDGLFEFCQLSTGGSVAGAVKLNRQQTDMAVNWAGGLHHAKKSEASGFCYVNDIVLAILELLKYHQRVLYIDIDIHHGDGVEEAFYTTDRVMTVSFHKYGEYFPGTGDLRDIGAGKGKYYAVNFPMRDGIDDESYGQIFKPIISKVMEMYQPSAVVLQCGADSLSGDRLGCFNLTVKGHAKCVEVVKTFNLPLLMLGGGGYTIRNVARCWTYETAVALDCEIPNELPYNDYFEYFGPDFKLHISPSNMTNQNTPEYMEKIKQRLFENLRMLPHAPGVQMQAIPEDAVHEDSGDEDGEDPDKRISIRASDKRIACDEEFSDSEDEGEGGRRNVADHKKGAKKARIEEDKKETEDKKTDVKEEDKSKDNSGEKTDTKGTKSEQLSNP
Chain of Histone deacetylase 3/Nuclear receptor corepressor 2 (HDAC3/NCoR2) (O15379 whole entry, the tested form may be a part): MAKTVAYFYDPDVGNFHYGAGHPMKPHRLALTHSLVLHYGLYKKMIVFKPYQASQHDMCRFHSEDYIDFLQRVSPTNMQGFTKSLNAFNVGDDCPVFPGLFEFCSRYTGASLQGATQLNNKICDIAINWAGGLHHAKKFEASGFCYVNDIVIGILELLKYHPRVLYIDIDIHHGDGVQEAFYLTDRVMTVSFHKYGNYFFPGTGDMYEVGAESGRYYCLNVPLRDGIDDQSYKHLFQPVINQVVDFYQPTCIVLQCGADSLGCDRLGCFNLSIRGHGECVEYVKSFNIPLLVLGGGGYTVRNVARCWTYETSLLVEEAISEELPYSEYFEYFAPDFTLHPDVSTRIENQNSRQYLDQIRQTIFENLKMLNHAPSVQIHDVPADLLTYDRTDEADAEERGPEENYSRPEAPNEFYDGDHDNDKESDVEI
Chain of Histone deacetylase 3/Nuclear receptor corepressor 2 (HDAC3/NCoR2) (Q9Y618 whole entry, further chain, the tested form may be a part): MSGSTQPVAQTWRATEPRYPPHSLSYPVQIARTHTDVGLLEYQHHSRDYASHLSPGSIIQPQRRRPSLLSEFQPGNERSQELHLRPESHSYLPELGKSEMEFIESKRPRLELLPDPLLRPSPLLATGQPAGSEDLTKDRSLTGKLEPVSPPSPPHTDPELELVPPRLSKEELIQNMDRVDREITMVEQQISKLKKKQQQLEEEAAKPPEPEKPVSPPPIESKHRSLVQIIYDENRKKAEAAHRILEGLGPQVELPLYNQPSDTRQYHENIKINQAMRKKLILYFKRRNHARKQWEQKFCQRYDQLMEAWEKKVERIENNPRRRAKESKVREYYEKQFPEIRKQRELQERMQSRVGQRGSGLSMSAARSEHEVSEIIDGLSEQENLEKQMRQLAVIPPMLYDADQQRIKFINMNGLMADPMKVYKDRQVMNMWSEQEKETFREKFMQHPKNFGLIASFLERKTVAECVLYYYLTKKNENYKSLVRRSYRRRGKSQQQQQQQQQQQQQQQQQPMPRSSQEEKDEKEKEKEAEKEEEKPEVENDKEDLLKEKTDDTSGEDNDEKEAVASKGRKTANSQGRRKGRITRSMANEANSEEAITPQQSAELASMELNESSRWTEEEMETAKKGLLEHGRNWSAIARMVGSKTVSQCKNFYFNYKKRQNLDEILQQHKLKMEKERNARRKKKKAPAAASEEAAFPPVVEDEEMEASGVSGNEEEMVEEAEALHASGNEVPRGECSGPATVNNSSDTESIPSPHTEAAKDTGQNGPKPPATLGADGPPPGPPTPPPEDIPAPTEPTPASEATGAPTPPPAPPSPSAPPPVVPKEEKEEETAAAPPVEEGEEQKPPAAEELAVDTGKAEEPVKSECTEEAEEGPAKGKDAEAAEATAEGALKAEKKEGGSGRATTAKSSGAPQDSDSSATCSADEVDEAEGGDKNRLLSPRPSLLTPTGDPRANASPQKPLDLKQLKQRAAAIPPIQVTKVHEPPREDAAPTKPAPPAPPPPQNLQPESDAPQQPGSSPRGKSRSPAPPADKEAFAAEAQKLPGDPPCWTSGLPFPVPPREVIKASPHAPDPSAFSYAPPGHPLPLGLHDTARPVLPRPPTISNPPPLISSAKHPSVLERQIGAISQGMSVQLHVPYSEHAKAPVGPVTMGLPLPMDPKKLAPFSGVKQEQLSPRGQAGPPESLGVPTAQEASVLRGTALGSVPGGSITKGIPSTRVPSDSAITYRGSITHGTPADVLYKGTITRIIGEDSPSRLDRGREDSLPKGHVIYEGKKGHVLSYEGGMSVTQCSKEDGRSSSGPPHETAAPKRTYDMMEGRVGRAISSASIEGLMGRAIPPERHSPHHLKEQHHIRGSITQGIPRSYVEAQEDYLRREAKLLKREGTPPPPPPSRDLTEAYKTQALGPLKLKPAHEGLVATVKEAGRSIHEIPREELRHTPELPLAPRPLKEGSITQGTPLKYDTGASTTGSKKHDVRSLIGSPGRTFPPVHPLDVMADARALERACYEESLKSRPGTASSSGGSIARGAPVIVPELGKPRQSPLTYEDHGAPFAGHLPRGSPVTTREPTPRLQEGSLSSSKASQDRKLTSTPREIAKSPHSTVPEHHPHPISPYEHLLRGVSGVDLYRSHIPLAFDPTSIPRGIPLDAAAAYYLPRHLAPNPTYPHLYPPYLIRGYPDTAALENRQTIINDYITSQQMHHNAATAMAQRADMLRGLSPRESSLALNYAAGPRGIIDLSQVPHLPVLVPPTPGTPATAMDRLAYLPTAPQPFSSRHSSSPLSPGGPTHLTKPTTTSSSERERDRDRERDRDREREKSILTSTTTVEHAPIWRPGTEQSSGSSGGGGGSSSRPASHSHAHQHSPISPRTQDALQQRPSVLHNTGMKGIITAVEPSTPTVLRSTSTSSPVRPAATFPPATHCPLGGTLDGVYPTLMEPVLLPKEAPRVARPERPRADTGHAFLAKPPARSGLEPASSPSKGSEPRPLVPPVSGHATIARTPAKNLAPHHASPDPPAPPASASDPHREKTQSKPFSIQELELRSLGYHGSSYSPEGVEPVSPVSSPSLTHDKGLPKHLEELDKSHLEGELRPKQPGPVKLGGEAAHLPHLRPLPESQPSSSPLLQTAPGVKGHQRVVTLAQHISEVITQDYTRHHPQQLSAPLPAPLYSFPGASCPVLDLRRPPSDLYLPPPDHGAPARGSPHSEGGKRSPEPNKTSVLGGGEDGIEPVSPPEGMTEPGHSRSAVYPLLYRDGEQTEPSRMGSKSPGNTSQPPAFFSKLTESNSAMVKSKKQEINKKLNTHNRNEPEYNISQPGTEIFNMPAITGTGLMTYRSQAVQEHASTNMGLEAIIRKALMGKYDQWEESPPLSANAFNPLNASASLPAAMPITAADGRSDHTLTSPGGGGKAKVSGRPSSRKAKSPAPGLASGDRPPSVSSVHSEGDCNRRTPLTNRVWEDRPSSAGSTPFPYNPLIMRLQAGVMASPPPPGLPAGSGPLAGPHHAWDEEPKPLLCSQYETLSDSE

O=C(CCCCCCC(=O)Nc1ccccc1)NO [VORINOSTAT]
GI50 [1]: 1120 nM | GI50 [2]: 1420 nM

CN(C)c1cccc2c(S(=O)(=O)N(CCCCCC(=O)NO)CC(=O)NCc3ccccc3)cccc12
Drug uptake [3]: Active | IC50 [4]: 46 nM | IC50 [5]: 87 nM | IC50 [6]: 81 nM | IC50 [7]: 34 nM | GI50 ([1]; Homo sapiens, OE33, 72 h): 776 nM | GI50 ([2]; Homo sapiens, OE19, 72 h): 925 nM | inhibition [8]: Active | inhibition [9]: Active | Drug uptake [10]: Active | Drug uptake [11]: Active | Drug uptake [12]: Active | Drug uptake [13]: Active | Drug uptake [14]: Active | Drug uptake [15]: Active | Drug uptake [16]: Active

CN(C)c1cccc2c(S(=O)(=O)N(CC(=O)NCc3ccccc3)Cc3ccc(C(=O)NO)cc3)cccc12
Drug uptake [3]: Active | IC50 [4]: 132 nM | IC50 [5]: 1020 nM | IC50 [6]: 3500 nM | IC50 [7]: 915 nM | GI50 ([1]; Homo sapiens, OE33, 72 h): 6230 nM | GI50 ([2]; Homo sapiens, OE19, 72 h): 12900 nM | inhibition [17]: Active | inhibition [18]: Active | Drug uptake [10]: Active | Drug uptake [11]: Active | Drug uptake [12]: Active | Drug uptake [13]: Active | Drug uptake [14]: Active | Drug uptake [15]: Active | Drug uptake [16]: Active

CN(C)c1cccc2c(S(=O)(=O)N(CC(=O)NCc3ccccc3)Cc3ccc(C(=O)Nc4ccccc4N)cc3)cccc12
Drug uptake [3]: Active | IC50 [4]: > 10000 nM | IC50 [5]: 1130 nM | IC50 [6]: 668 nM | IC50 [7]: 676 nM | GI50 ([1]; Homo sapiens, OE33, 72 h): 4590 nM | GI50 ([2]; Homo sapiens, OE19, 72 h): 9100 nM | inhibition [19]: Active | inhibition [20]: Active | Drug uptake [10]: Active | Drug uptake [11]: Active | Drug uptake [12]: Active | Drug uptake [13]: Active | Drug uptake [14]: Active | Drug uptake [15]: Active | Drug uptake [16]: Active
